Calls of active or inactive are those of the source. The rule behind the calls is not given here.
Columns and labels:
Rattus norvegicus [1] = test: Antiallergic activity in rat assessed as inhibition of ovalbumin-induced passive cutaneous anaphylaxis at 0.5 mg/kg, iv measured after 14 days; assay type: functional
How it was run: (§1)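 Rats were passively sensitized by intradermal injection of antiserum dilutions on the back. 48 h later they received 1 mg ovalbumin iv in 1 mL saline with 0.25% Evans Blue. Compound was dissolved in the antigen solution, using a slight molar excess of sodium bicarbonate if needed, and given with it. Mean orthogonal spot diameter was read on reflected dorsal skin. Percent inhibition was taken against the extrapolated base value. n=5 per group; Student's t test, p≤0.05.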

Rattus norvegicus [2] = test: Antiallergic activity in po dosed rat assessed as inhibition of ovalbumin-induced passive cutaneous anaphylaxis; assay type: functional; settings: for ED50: read-out: ID50 (the source's name)
How it was run: (§2)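 Passive cutaneous anaphylaxis in rats sensitized intradermally with antiserum 48 h before iv challenge with 1 mg ovalbumin plus 0.25% Evans Blue. Drug was suspended in 1% gum tragacanth in saline and given orally 10-15 min before antigen. Spot diameter was read on reflected dorsal skin. Percent inhibition was taken against the extrapolated base value. Groups of five; ID50 in mg/kg.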

Rattus norvegicus [3] = test: Antiallergic activity in iv dosed rat assessed as inhibition of ovalbumin-induced passive cutaneous anaphylaxis; assay type: functional; settings: for ED50: Rattus norvegicus, iv, read-out: ID50 (the source's name); how it was run: as §1
Rattus norvegicus [4] = test: Antiallergic activity in rat assessed as inhibition of ovalbumin-induced passive cutaneous anaphylaxis at 10 mg/kg, ip measured after 14 days; assay type: functional; settings: route intraperitoneal
[5] = Antiallergic activity in rat peritoneal mast cells assessed as inhibition of ovalbumin-induced histamine release after 15 mins; assay type: functional, cell-based; settings: Mast cell, 0.25 h
How it was run: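 Rat peritoneal mast cells were passively sensitized with the PCA antiserum, washed, and resuspended in Hank's balanced salt solution containing ovalbumin 20 mcg/mL plus drug. After 15 min at 37 °C, histamine released into the supernatant was measured fluorometrically. Value is the concentration giving 50% inhibition.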

Rattus norvegicus [6] = test: Antiallergic activity in po dosed rat allergic bronchoconstriction model assessed as reduction in respiratory flow rate administered 15 to 30 mins prior to ovalbumin challenge measured after 10 mins; assay type: functional
How it was run: (§3)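 Rats were immunized im with 1 mg ovalbumin on alumina, three times on alternate days. On day 8, 9 or 10 they were anesthetized with pentobarbital 60 mg/kg ip, tracheally cannulated and allowed to breathe spontaneously via a pneumotachograph. Drug was given orally 15 and 30 min before iv jugular 1 mg ovalbumin. Fall in respiratory flow rate and 10-min survival were recorded. Value is the mg/kg po dose inhibiting a 40% flow reduction.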

Rattus norvegicus [7] = test: Antiallergic activity in po dosed rat allergic bronchoconstriction model assessed as survival from death by bronchoconstriction administered 15 to 30 mins prior to ovalbumin challenge measured after 10 mins; assay type: functional; settings: read-out: ID50 (the source's name)
How it was run: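 Rats immunized im with 1 mg ovalbumin on alumina in the nuchal region, three times on alternate days. On day 8, 9 or 10 they were anaesthetised (pentobarbital 60 mg/kg ip), tracheally cannulated and breathed spontaneously. Drug was given po 15 and 30 min before a 1 mg ovalbumin iv (jugular) challenge. Survival was scored over 10 min, giving the po dose that prevents death in 50% of animals.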

Rattus norvegicus [8] = test: Antiallergic activity in po dosed rat assessed as inhibition of ovalbumin-induced passive cutaneous anaphylaxis relative to doxantrazole; assay type: functional; how it was run: as §2
Cavia porcellus = species on record: Cavia porcellus; test: Antagonist activity at histamine receptor in guinea pig ileum assessed as reduction in histamine-induced contractions up to 0.1 mM; assay type: tissue-based
Rattus norvegicus [9] = test: Antiallergic activity in rat assessed as inhibition of ovalbumin-induced passive cutaneous anaphylaxis at 0.5 mg/kg, iv measured after 14 days relative to doxantrazole; assay type: functional; how it was run: as §1
Rattus norvegicus [10] = test: Antiallergic activity in rat assessed as inhibition of ovalbumin-induced passive cutaneous anaphylaxis at 0.5 mg/kg, iv measured after 14 days relative to cromolyn sodium; assay type: functional; how it was run: as §1
Rattus norvegicus [11] = test: Antiallergic activity in po dosed rat allergic bronchoconstriction model assessed as survival from death by bronchoconstriction administered 15 to 30 mins prior to ovalbumin challenge measured after 10 mins relative to doxantrazole; assay type: functional
Rattus norvegicus [12] = test: Antiallergic activity in po dosed rat allergic bronchoconstriction model assessed as reduction in respiratory flow rate administered 15 to 30 mins prior to ovalbumin challenge measured after 10 mins relative to doxantrazole; assay type: functional; how it was run: as §3
Rattus norvegicus [13] = test: Antiallergic activity in rat assessed as inhibition of ovalbumin-induced passive cutaneous anaphylaxis at 1 mg/kg, iv measured after 14 days; assay type: functional; how it was run: as §1

Row | SMILES | inhibition in vivo at 0.5 mg/kg (Rattus norvegicus [1]) | ED50 (Rattus norvegicus [2]) | ED50 (Rattus norvegicus [3]) | other results
1 | Cc1cc2nc3ccc(C(=O)O)cn3c(=O)c2cc1C | 25% | 2 mg/kg | – | –
2 | COc1cc2nc3ccc(C(=O)O)cn3c(=O)c2cc1OC | 100% | 10 mg/kg | 0.05 mg/kg | –
3 | C=CCOc1ccc2nc3ccc(C(=O)O)cn3c(=O)c2c1 | – | > 1 mg/kg | – | –
4 | CCOc1ccc2nc3ccc(C(=O)O)cn3c(=O)c2c1 | – | > 1 mg/kg | – | –
5 | O=C(O)c1ccc2nc3cc(O)c(O)cc3c(=O)n2c1 | – | > 1 mg/kg | – | –
6 | O=C(O)c1ccc2nc3ccc(OCCO)cc3c(=O)n2c1 | – | > 1 mg/kg | – | –
7 | O=C(O)c1ccc2nc3ccc(O)cc3c(=O)n2c1 | 100% | 5 mg/kg | 0.05 mg/kg | –
8 | CCCCOc1ccc2nc3ccc(C(=O)O)cn3c(=O)c2c1 | 88% | > 2 mg/kg | – | –
9 | Cl.O=C(O)c1ccc2nc3ccccc3c(=O)n2c1 | 45% | 2.5 mg/kg | 0.5 mg/kg | –
10 | COc1ccc2nc3ccc(C(=O)O)cn3c(=O)c2c1 | 100% | 0.5 mg/kg | 0.05 mg/kg | –
11 | O=C(O)c1ccc2nc3cc4c(cc3c(=O)n2c1)OCO4 | 30% | – | – | –
12 | Cc1ccc2c(=O)n3cc(C(=O)O)ccc3nc2c1 | – | – | – | inhibition in vivo at 10 mg/kg (Rattus norvegicus [4]): 54%
13 | O=C([O-])c1cc(=O)c2c(OCC(O)COc3cccc4oc(C(=O)[O-])cc(=O)c34)cccc2o1.[Na+].[Na+] [CROMOLYN SODIUM] | – | – | 1 mg/kg | IC50 [5]: 6500 nM; ID50 (Rattus norvegicus [2]): inactive
14 | O=C(O)c1ccc2nc3cc(O)ccc3c(=O)n2c1 | 36% | – | – | –
15 | O=C(O)c1ccc2nc3cc(Cl)ccc3c(=O)n2c1 | – | 5 mg/kg | – | –
16 | O=C1c2ccccc2S(=O)(=O)c2cc(-c3nn[nH]n3)ccc21 [DOXANTRAZOLE] | – | 5 mg/kg | 1.5 mg/kg | ID40 (Rattus norvegicus [6]): 43 mg/kg; IC50 [5]: 480 nM; ID100 (Rattus norvegicus [3]): 10 mg/kg; ED50 (Rattus norvegicus [7]): 125 mg/kg
17 | CCCOc1ccc2nc3ccc(C(=O)O)cn3c(=O)c2c1 | 100% | 2 mg/kg | – | –
18 | O=C(O)c1ccc2nc3ccc(Br)cc3c(=O)n2c1 | 34% | 1 mg/kg | – | –
19 | Cc1ccc2nc3ccc(C(=O)O)cn3c(=O)c2c1 | 100% | 0.75 mg/kg | 0.05 mg/kg | fold change (FC) (Rattus norvegicus [8]): 4; ID40 (Rattus norvegicus [6]): 9.3 mg/kg; inhibition (Cavia porcellus): inactive; IC50 [5]: 940 nM; ID100 (Rattus norvegicus [3]): 2.5 mg/kg; fold change (FC) (Rattus norvegicus [9]): 30; ED50 (Rattus norvegicus [7]): 12.5 mg/kg; fold change (FC) (Rattus norvegicus [10]): 30; fold change (FC) (Rattus norvegicus [11]): 10; fold change (FC) (Rattus norvegicus [12]): 4.6
20 | COc1ccc2c(=O)n3cc(C(=O)O)ccc3nc2c1 | – | > 2 mg/kg | – | inhibition in vivo at 1 mg/kg (Rattus norvegicus [13]): 100%
21 | O=C(O)c1ccc2nc3ccc(Cl)cc3c(=O)n2c1 | 40% | – | – | –

Reference: ChEMBL document CHEMBL3244353, “Antiallergy activity of substituted 11-oxo-11 H-pyrido[2,1-b]quinazoline-8-carboxylic acids” (J Med Chem, 1979)
